The values that follow come from ChEMBL document CHEMBL3045743, “Synthesis and herbicidal activity of isoindoline-1,3-dione substituted benzoxazinone derivatives containing a carboxylic ester group” (J Agric Food Chem, 2009).

Common to all, as to type: functional
Assay [1] concerns Amaranthus. The assay can be described thus: Pre-emergence herbicidal activity against Amaranthus ascendens assessed as growth inhibition at 75 g.a.i./ha applied 24 hr after seeds were sown measured after 15 days. Conditions: read-out: GI. In a few lines: (§1)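 Weeds sown 5 mm deep in pots of greenhouse clay soil (pH 6.5, 37.5% clay, CEC 12.9 cmol/kg) and grown at 22-25 °C. Water-diluted formulation was applied pre-emergence 24 h after sowing. Untreated and DMF solvent controls were included. Growth inhibition was visually rated in % against untreated controls after 15 days, as the mean of triplicates.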

For assay [2], the system named is Echinochloa crus-galli. Description: Post-emergence herbicidal activity against Echinochloa crus-galli (barnyard grass) assessed as growth inhibition at 75 g.a.i./ha applied at one-leaf stage measured after 15 days. The note with it: 360 h, read-out: GI. The gist of the method: (§2)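 Pot-grown weeds sown 5 mm deep in greenhouse clay soil (pH 6.5, 1.7% organic matter, CEC 12.9 cmol/kg) at 22-25 °C. Stock diluted with water and sprayed post-emergence: dicots at 2-leaf stage, monocots at 1-leaf stage. Untreated and DMF solvent controls were included. % growth inhibition was scored visually versus untreated controls after 15 days. Triplicates averaged.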

The subject of assay [3] is Chenopodium album. Description: Pre-emergence herbicidal activity against Chenopodium album assessed as growth inhibition at 75 g.a.i./ha applied 24 hr after seeds were sown measured after 15 days. Conditions: read-out: GI. In a few lines:
as §1

Assay [4] concerns Echinochloa crus-galli. Description: Pre-emergence herbicidal activity against Echinochloa crus-galli (barnyard grass) assessed as growth inhibition at 75 g.a.i./ha applied 24 hr after seeds were sown measured after 15 days. The note with it: read-out: GI. The gist of the method: as §1
Assay [5] concerns Abutilon theophrasti. The assay can be described thus: Pre-emergence herbicidal activity against Abutilon theophrasti (velvetleaf) assessed as growth inhibition at 75 g.a.i./ha applied 24 hr after seeds were sown measured after 15 days. Conditions: read-out: GI. In a few lines:
as §1

Assay [6] has as its system Setaria viridis. The assay can be described thus: Pre-emergence herbicidal activity against Setaria viridis (green foxtail) assessed as growth inhibition at 75 g.a.i./ha applied 24 hr after seeds were sown measured after 15 days. Conditions: read-out: GI. The gist of the method: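 Preliminary pre-emergence screen at a single rate of 75 g a.i./ha. Stock diluted with water and sprayed on greenhouse pots 24 h after seeds were sown 5 mm deep in clay soil (pH 6.5, 1.7% organic matter); grown at 22-25 °C. Untreated and DMF solvent controls included; triplicate. Visual % growth inhibition vs untreated after 15 days, averaged and banded (>80% top band).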

For assay [7], the system named is Digitaria sanguinalis. The assay can be described thus: Pre-emergence herbicidal activity against Digitaria sanguinalis (hairy crabgrass) assessed as growth inhibition at 75 g.a.i./ha applied 24 hr after seeds were sown measured after 15 days. The note with it: read-out: GI. The gist of the method:
as §1

Assay [8] relates to Abutilon theophrasti. Description: Post-emergence herbicidal activity against Abutilon theophrasti (velvetleaf) assessed as growth inhibition at 75 g.a.i./ha applied at two-leaf stage measured after 15 days. Conditions: 360 h, read-out: GI. In a few lines:
as §2

In assay [9] the test system is Amaranthus. Description: Post-emergence herbicidal activity against Amaranthus ascendens assessed as growth inhibition at 75 g.a.i./ha applied at two-leaf stage measured after 15 days. The note with it: 360 h, read-out: GI. In a few lines:
as §2

Assay [10] has as its system Setaria viridis. The assay can be described thus: Post-emergence herbicidal activity against Setaria viridis (green foxtail) assessed as growth inhibition at 75 g.a.i./ha applied at one-leaf stage measured after 15 days. Conditions: 360 h, read-out: GI. The gist of the method: as §2
The subject of assay [11] is Chenopodium album. The assay can be described thus: Post-emergence herbicidal activity against Chenopodium album assessed as growth inhibition at 75 g.a.i./ha applied at two-leaf stage measured after 15 days. Conditions: 360 h, read-out: GI. In a few lines:
as §2

Assay [12] has as its system Digitaria sanguinalis. Description: Post-emergence herbicidal activity against Digitaria sanguinalis (hairy crabgrass) assessed as growth inhibition at 75 g.a.i./ha applied at one-leaf stage measured after 15 days. Conditions: 360 h, read-out: GI. The gist of the method:
as §2

Turning to `CCOC(=O)C(C)N1C(=O)COc2cc(F)c(N3C(=O)c4ccc(C)cc4C3=O)cc21` (centres undefined), the inhibition of growth at 75 g/ha is < 50% in assay [1]; < 50% in assay [2]; 50% in [3]; < 50% in [4]; < 50% in assay [5]; < 50% in assay [6]. Moreover, the inhibition of growth at 75 g/ha was < 50% in assay [7]; > 80% in assay [8]; < 50% in assay [9]; < 50% in [10]; < 50% in [11]; < 50% in assay [12].

As for `CCOC(=O)CN1C(=O)COc2cc(F)c(N3C(=O)c4ccc(C)cc4C3=O)cc21`, the inhibition of growth at 75 g/ha in assay [1], in assay [2], in assay [3], in [4], in assay [5] and in assay [6] was < 50% in each case. For the same compound, the inhibition of growth at 75 g/ha is < 50% in assay [7]; 50% in assay [8]; 50% in [9]; < 50% in [10]; 50% in [11]; < 50% in assay [12].

Consider `CCOC(=O)CN1C(=O)COc2cc(F)c(N3C(=O)c4ccc([N+](=O)[O-])cc4C3=O)cc21`, for which the inhibition of growth at 75 g/ha in assay [1], in assay [2], in assay [3], in [4], in assay [5] and in [6] was < 50% each time. The inhibition of growth at 75 g/ha is < 50% in assay [7]; 50% in [8]; 50% in [9]; < 50% in [10]; 50% in assay [11]; < 50% in assay [12].

For `CCOC(=O)CN1C(=O)COc2cc(N3C(=O)c4ccccc4C3=O)c(F)cc21`, the inhibition of growth at 75 g/ha in assay [1], in [2], in assay [3], in assay [4], in assay [5] and in assay [6] was < 50% throughout. Further, the inhibition of growth at 75 g/ha in assay [7], in assay [8], in assay [9], in assay [10], in assay [11] and in assay [12] was < 50% throughout.

For `CCOC(=O)CN1C(=O)COc2cc(N3C(=O)c4ccc(C)cc4C3=O)c(F)cc21`, the inhibition of growth at 75 g/ha in [1], in [2], in assay [3], in assay [4], in assay [5] and in assay [6] was < 50% throughout. Besides, the inhibition of growth at 75 g/ha in [7], in assay [8], in [9], in [10], in assay [11] and in [12] was < 50% each time.

As for `CCOC(=O)CN1C(=O)COc2cc(N3C(=O)c4cc(Cl)c(Cl)cc4C3=O)c(F)cc21`, the inhibition of growth at 75 g/ha in [1], in assay [2], in [3], in [4], in assay [5] and in assay [6] was < 50% in each case. In addition, the inhibition of growth at 75 g/ha in [7], in assay [8], in assay [9], in assay [10], in assay [11] and in [12] was < 50% each time.

For `COC(=O)CN1C(=O)COc2cc(F)c(N3C(=O)C4=C(CCCC4)C3=O)cc21`, the inhibition of growth at 75 g/ha was 50% in [1]; 50% in assay [2]; 50% in [3]; < 50% in assay [4]; 50% in [5]; < 50% in assay [6]. Moreover, the inhibition of growth at 75 g/ha in assay [7] was < 50%; in assay [8], > 80%; in assay [9], > 80%; in assay [10], 50%; in assay [11], > 80%; in assay [12], 50%.

Turning to `COC(=O)C(C)N1C(=O)COc2cc(F)c(N3C(=O)C4=C(CCCC4)C3=O)cc21` (centres undefined), the inhibition of growth at 75 g/ha in assay [1] is 50%; in [2], > 80%; in assay [3] it was 50%; in assay [4], < 50%; in assay [5] it was > 80%; in assay [6] it was < 50%. For the same compound, the inhibition of growth at 75 g/ha is < 50% in assay [7]; > 80% in assay [8]; > 80% in [9]; > 80% in assay [10]; > 80% in assay [11]; > 80% in [12].

Regarding `CCOC(=O)CN1C(=O)COc2cc(F)c(N3C(=O)C4=C(CCCC4)C3=O)cc21`, the inhibition of growth at 75 g/ha in assay [1] was > 80%; in assay [2], < 50%; in assay [3] it was > 80%; in [4] it was < 50%; in assay [5] it was > 80%; in assay [6] it was < 50%. Also, the inhibition of growth at 75 g/ha is < 50% in assay [7]; > 80% in assay [8]; > 80% in assay [9]; < 50% in assay [10]; > 80% in [11]; < 50% in assay [12].

For `CCOC(=O)C(CC)N1C(=O)COc2cc(F)c(N3C(=O)C4=C(CCCC4)C3=O)cc21` (centres undefined), the inhibition of growth at 75 g/ha in assay [1] is 50%; in assay [2], 50%; in assay [3] it was 50%; in assay [4], 50%; in [5] it was > 80%; in [6], 50%. For the same compound, the inhibition of growth at 75 g/ha in assay [7] was 50%; in assay [8] it was > 80%; in [9], > 80%; in [10], 50%; in [11] it was > 80%; in assay [12], 50%.

With `CCOC(=O)C(C)N1C(=O)COc2cc(F)c(N3C(=O)C4=C(CCCC4)C3=O)cc21` (centres undefined), the inhibition of growth at 75 g/ha in assay [1] is > 80%; in assay [2] it was > 80%; in [3], > 80%; in assay [4] it was < 50%; in [5] it was > 80%; in assay [6] it was 50%. In addition, the inhibition of growth at 75 g/ha in assay [7] was 50%; in assay [8], > 80%; in assay [9], > 80%; in assay [10] it was > 80%; in [11], > 80%; in assay [12], > 80%.

As to `CCC(C(=O)OC)N1C(=O)COc2cc(F)c(N3C(=O)C4=C(CCCC4)C3=O)cc21` (centres undefined), the inhibition of growth at 75 g/ha in assay [1], in [2], in assay [3], in assay [4], in [5] and in assay [6] was < 50% throughout. The inhibition of growth at 75 g/ha in [7] was < 50%; in [8], > 80%; in [9] it was > 80%; in [10] it was 50%; in [11] it was > 80%; in [12], 50%.
